ChEMBL document CHEMBL1129989, “Minor structural differences in Boc-CCK-4 derivatives dictate affinity and selectivity for CCK-A and CCK-B receptors” (J Med Chem, 1997)
*1 amine or outer side, *2 acyl side, *3 side chain or, on linkers, in order; H or OH if unused. Where a SMILES comes first, the peptide text is derived from it. Side-chain parts run from the residue outwards. The star is where a group is joined. NH(4-MeO-phenyl) = COc1ccc(N*)cc1; pNA = O=[N+]([O-])c1ccc(N*)cc1; X2 = O=[N+]([O-])c1cccc(N*)c1; NH(3-MeOPh) = COc1cccc(N*)c1; 3Abz = Nc1cccc(C(=O)O)c1; 4Abz = Nc1ccc(C(=O)O)cc1; X1 = CC(=O)c1ccc(N*)cc1; 2Abz = Nc1ccccc1C(=O)O; Boc = CC(C)(C)OC(=O)*; CO = O=C([*:1])[*:2]

Key:
Cavia porcellus [1] = organism: Cavia porcellus; experiment: Relative affinity for type B (cortex) over type A (pancreatic) cholecystokinin receptors
In short: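 Selectivity ratio is IC50 in cortex divided by IC50 in pancreas. Both IC50s come from displacement of specific [125I]Bolton–Hunter CCK-8 binding, each determination run in duplicate.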

[2] = target: Cholecystokinin type B receptor (Cavia porcellus); experiment: Displacement of [125I]- BH-CCK-8 from Cholecystokinin type B receptor of guinea pig cortex
[3] = target: T1, Cholecystokinin receptor type A (Cavia porcellus, UniProt Q63931); experiment: Displacement of [125I]- BH-CCK-8 from Cholecystokinin type A receptor of guinea pig pancreas
T1 sequence (Q63931 whole entry): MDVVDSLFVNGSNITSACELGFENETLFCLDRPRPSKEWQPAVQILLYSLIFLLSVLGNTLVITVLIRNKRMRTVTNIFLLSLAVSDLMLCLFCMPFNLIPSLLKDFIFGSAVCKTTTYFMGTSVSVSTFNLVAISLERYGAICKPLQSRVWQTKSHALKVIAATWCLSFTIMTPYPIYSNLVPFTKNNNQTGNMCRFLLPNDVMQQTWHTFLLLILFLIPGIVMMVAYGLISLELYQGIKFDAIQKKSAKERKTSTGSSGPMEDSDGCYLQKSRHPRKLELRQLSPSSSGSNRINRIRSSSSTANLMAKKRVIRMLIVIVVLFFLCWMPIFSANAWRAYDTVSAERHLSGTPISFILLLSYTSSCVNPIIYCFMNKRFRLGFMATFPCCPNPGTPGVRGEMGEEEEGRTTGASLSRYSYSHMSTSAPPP
In short: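 Competition binding in pancreas and cortex tissue membranes with [125I]Bolton–Hunter CCK-8 as radioligand. […] Values are means ± SE over several determinations, each run in duplicate with <5% sample variability.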

Cavia porcellus [4] = organism: Cavia porcellus; experiment: Concentration that stimulated amylase release in guinea pig pancreatic acini relative to CCK-8; assay type: functional
NCI-H345 [5] = experiment: The maximal response elicited by the compound (concentration of 10 uM) relative to the maximal response elicited by CCK-8; assay type: functional, Homo sapiens
NCI-H345 [6] = experiment: Concentration that produced 50% of the maximal response in intracellular calcium mobilization in the NCI-H345 cells.; assay type: functional, cell-based; conditions: Homo sapiens
In short: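 NCI-H345 cells carry the CCK-B/gastrin receptor. Intracellular calcium mobilization was read by indo-1 fluorescence. […] Values are means ± SE of several determinations.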

Cavia porcellus [7] = organism: Cavia porcellus; experiment: The maximal response elicited by the compound (concentration of 100 uM) relative to the maximal response elicited by CCK-8 (1 uM) in the PI hydrolysis assay; assay type: functional
NCI-H345 [8] = experiment: The maximal response elicited by the compound (concentration of 1 uM) relative to the maximal response elicited by CCK-8; assay type: functional, Homo sapiens

COC(=O)c1ccccc1NC(=O)NCCCC[C@H](NC(=O)[C@H](Cc1c[nH]c2ccccc12)NC(=O)OC(C)(C)C)C(=O)N[C@@H](CC(=O)O)C(=O)N[C@@H](Cc1ccccc1)C(N)=O (Boc-WK([CO-2Abz-OMe])DF-NH2)
C/P (Cavia porcellus [1]): 91
IC50 [2]: 3100 nM

COC(=O)c1cccc(NC(=O)NCCCC[C@H](NC(=O)[C@H](Cc2c[nH]c3ccccc23)NC(=O)OC(C)(C)C)C(=O)N[C@@H](CC(=O)O)C(=O)N[C@@H](Cc2ccccc2)C(N)=O)c1 (Boc-WK([CO-3Abz-OMe])DF-NH2)
C/P (Cavia porcellus [1]): 67
IC50 [3]: 15 nM

COC(=O)c1ccc(NC(=O)NCCCC[C@H](NC(=O)[C@H](Cc2c[nH]c3ccccc23)NC(=O)OC(C)(C)C)C(=O)N[C@@H](CC(=O)O)C(=O)N[C@@H](Cc2ccccc2)C(N)=O)cc1 (Boc-WK([CO-4Abz-OMe])DF-NH2)
IC50 [3]: 71 nM

COc1cccc(NC(=O)NCCCC[C@H](NC(=O)[C@H](Cc2c[nH]c3ccccc23)NC(=O)OC(C)(C)C)C(=O)N[C@@H](CC(=O)O)C(=O)N[C@@H](Cc2ccccc2)C(N)=O)c1 (Boc-WK([CO-NH(3-MeOPh)])DF-NH2)
C/P (Cavia porcellus [1]): 150
IC50 [3]: 9.4 nM

COc1ccc(NC(=O)NCCCC[C@H](NC(=O)[C@H](Cc2c[nH]c3ccccc23)NC(=O)OC(C)(C)C)C(=O)N[C@@H](CC(=O)O)C(=O)N[C@@H](Cc2ccccc2)C(N)=O)cc1 (Boc-WK([CO-NH(4-MeO-phenyl)])DF-NH2)
C/P (Cavia porcellus [1]): 50
IC50 [3]: 14 nM

CC(=O)c1ccc(NC(=O)NCCCC[C@H](NC(=O)[C@H](Cc2c[nH]c3ccccc23)NC(=O)OC(C)(C)C)C(=O)N[C@@H](CC(=O)O)C(=O)N[C@@H](Cc2ccccc2)C(N)=O)cc1 (Boc-WK([CO-X1])DF-NH2)
EC50 (Cavia porcellus [4]): 85 nM
Max response (NCI-H345 [5]): 91%
C/P (Cavia porcellus [1]): 0.26
IC50 [3]: 46 nM
EC50 (NCI-H345 [6]): 120 nM
Max response (Cavia porcellus [7]): 80%

CC(C)(C)OC(=O)N[C@@H](Cc1c[nH]c2ccccc12)C(=O)N[C@@H](CCCCNC(=O)Nc1cccc([N+](=O)[O-])c1)C(=O)N[C@@H](CC(=O)O)C(=O)N[C@@H](Cc1ccccc1)C(N)=O (Boc-WK([CO-X2])DF-NH2)
C/P (Cavia porcellus [1]): 210
IC50 [3]: 5.8 nM

CC(C)(C)OC(=O)N[C@@H](Cc1c[nH]c2ccccc12)C(=O)N[C@@H](CCCCNC(=O)Nc1ccc([N+](=O)[O-])cc1)C(=O)N[C@@H](CC(=O)O)C(=O)N[C@@H](Cc1ccccc1)C(N)=O (Boc-WK([CO-pNA])DF-NH2)
EC50 (Cavia porcellus [4]): 39 nM
C/P (Cavia porcellus [1]): 0.75
IC50 [3]: 41 nM
EC50 (NCI-H345 [6]): 47 nM
Max response (Cavia porcellus [7]): 74%
Max response (NCI-H345 [8]): 94%
